Test results published in ChEMBL document CHEMBL3621119, “Synthesis and Biological Evaluation of Manassantin Analogues for Hypoxia-Inducible Factor 1α Inhibition” (J Med Chem, 2015).
Activity calls are given as the source filed them. No cut-off for these calls is given here.

Experiments:
[1] = target: T1, Hypoxia inducible factors; HIF-1-alpha, HIF-2-alpha (Homo sapiens, UniProt Q16665+Q99814); experiment: Inhibition of HIF1 in human HEK293T cells transfected with pGL3-5HRE-VEGF and pRL-SV40 after 24 hrs by dual luciferase reporter assay relative to normoxic condition; format: cell-based; set-up: concentration or dose not given beside the values; settings: HEK-293T, concentration not given here
[2] = Cytotoxicity against human HEK293T cells assessed as survival rate at 10 uM after 24 hrs by MTT assay; format: cell-based, HEK-293T; settings: read-out: Survival
Outline: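 HEK-293T cells seeded at 1×10^4 cells/well and grown 24 h, then exposed under hypoxia for 24 h to serially diluted compounds (0.005–10 μM). MTT added and incubated 4 h at 37 °C. Formazan dissolved in DMSO, absorbance read at 540 nm. Survival expressed as % of cells. Three independent experiments.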

[3] = target: T1, Hypoxia inducible factors; HIF-1-alpha, HIF-2-alpha; experiment: Inhibition of HIF1 in human HEK293T cells transfected with pGL3-5HRE-VEGF and pRL-SV40 after 24 hrs by dual luciferase reporter assay; format: cell-based; settings: hek-293t
Outline: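 HEK-293T cells seeded at 5×10^3/well, attached 24 h, then co-transfected with pGL3-5HRE-VEGF firefly luciferase reporter (five HRE copies from human VEGF promoter) and pRL-SV40 Renilla plasmid. Serially diluted compounds applied under 1% O2 for 24 h post-transfection. Dual-Glo read-out, firefly then Renilla luminescence, each after 10 min; firefly normalized to Renilla (RLU). Three independent experiments, mean ± SD.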

[4] = target: Hypoxia-inducible factor 1-alpha (Homo sapiens) (UniProt Q16665); experiment: Inhibition of HIF1alpha in human HEK293T cells assessed as decrease of Cdk6 expression under hypoxic condition at 1 uM after 24 hrs by Western blot analysis; format: cell-based; settings: HEK-293T
Outline: (§1)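 HEK-293T cells held under hypoxia (1% O2) or normoxia for 24 h with or without 1 μM compound. Total protein lysates run on SDS-PAGE, transferred to nitrocellulose, blocked in 5% skim milk/TBS-0.1% Tween-20. Probed overnight at 4 °C with primary antibodies (HIF-1α, HIF-1β, Cdk6), then HRP secondary. Chemiluminescent detection, β-actin as loading control.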

[5] = target: Hypoxia-inducible factor 1-alpha (Homo sapiens) (UniProt Q16665); experiment: Inhibition of HIF1alpha in human HEK293T cells assessed as decrease of VEGF mRNA expression under hypoxic condition at 1 uM after 24 hrs by RT-PCR analysis; format: cell-based; settings: HEK-293T
Outline: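 HEK-293T cells given 1 μM compound under hypoxia for 24 h, with a normoxic control. VEGF mRNA measured by real-time PCR on 10-fold diluted cDNA with gene-specific primers. Cycling: 50 °C 2 min, 95 °C 10 min, then 40 cycles of 95 °C 15 s and 60 °C 1 min. Mean CT normalized to β-actin.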

[6] = target: Aryl hydrocarbon receptor nuclear translocator (Homo sapiens) (UniProt P27540); experiment: Inhibition of HIF1beta in HEK293T cells under hypoxic condition at 1 uM after 24 hrs by Western blot analysis; format: cell-based; settings: HEK-293T; outline: as §1
[7] = target: Hypoxia-inducible factor 1-alpha (Homo sapiens) (UniProt Q16665); experiment: Inhibition of HIF-1 alpha in human HEK293T cells under hypoxic condition at 1 uM after 24 hrs by Western blot analysis; format: cell-based; settings: HEK-293T; outline: as §1

Chain of Hypoxia-inducible factor 1-alpha (Homo sapiens) (Q16665 whole entry, looked up): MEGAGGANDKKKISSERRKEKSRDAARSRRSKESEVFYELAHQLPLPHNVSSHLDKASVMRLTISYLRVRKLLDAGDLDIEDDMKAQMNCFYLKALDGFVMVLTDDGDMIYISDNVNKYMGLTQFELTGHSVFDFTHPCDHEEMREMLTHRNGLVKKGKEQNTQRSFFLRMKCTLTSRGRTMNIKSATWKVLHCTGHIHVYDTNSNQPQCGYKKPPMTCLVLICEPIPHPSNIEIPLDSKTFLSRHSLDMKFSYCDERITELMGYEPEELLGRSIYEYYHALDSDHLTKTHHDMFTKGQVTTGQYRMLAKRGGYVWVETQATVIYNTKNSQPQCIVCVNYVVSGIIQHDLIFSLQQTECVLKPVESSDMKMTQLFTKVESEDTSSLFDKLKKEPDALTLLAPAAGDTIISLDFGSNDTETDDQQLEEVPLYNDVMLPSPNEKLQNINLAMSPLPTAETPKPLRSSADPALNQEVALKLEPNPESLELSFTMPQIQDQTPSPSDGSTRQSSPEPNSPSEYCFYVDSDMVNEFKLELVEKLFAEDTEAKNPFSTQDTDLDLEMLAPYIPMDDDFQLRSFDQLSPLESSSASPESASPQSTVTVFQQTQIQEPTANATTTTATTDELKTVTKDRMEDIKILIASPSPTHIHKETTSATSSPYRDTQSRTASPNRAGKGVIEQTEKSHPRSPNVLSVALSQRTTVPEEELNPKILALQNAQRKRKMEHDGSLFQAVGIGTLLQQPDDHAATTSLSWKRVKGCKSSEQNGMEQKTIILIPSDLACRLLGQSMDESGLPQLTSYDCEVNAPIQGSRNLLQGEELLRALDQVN
Chain of Aryl hydrocarbon receptor nuclear translocator (Homo sapiens) (P27540 whole entry): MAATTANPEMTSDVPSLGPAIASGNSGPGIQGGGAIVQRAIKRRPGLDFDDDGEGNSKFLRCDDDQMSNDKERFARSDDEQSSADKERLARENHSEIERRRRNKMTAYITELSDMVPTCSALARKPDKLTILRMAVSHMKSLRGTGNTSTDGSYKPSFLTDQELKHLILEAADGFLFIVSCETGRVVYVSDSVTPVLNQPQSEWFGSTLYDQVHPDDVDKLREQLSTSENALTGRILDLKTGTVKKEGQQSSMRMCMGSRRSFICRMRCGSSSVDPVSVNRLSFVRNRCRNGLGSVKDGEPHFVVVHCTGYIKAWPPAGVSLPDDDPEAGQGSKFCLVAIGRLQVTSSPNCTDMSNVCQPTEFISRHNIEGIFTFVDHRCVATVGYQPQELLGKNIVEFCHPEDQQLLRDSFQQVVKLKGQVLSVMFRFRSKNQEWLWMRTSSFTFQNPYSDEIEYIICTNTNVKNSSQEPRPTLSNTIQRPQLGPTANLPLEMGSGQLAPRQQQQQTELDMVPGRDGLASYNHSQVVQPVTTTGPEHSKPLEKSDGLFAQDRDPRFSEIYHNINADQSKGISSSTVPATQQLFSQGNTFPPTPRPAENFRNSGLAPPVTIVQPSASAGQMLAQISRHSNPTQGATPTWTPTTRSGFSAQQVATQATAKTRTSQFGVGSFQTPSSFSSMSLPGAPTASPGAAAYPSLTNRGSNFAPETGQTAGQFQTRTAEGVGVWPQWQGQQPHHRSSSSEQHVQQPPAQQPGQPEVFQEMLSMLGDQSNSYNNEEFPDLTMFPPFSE

| Structure (SMILES) | inhibition [1] [%] | viability at 24 h, 10 µM [2] [%] | IC50 [3] [nM] | inhibition [4] | inhibition [5] | inhibition [6] | inhibition [7] |
| --- | --- | --- | --- | --- | --- | --- | --- |
| COc1ccc([C@H](COc2ccc([C@H]3O[C@H](c4ccc(OC[C@H](OC)c5ccc(OC)c(OC)c5)c(OC)c4)[C@H](C)[C@H]3C)cc2OC)OC)cc1OC | 87 | > 80 | 1930 |  |  |  |  |
| COc1ccc(C(=O)[C@@H](C)Oc2ccc([C@H]3O[C@H](c4ccc(OC)c(OC)c4)[C@H](C)[C@H]3C)cc2OC)cc1OC | 82 | > 80 | 3700 |  |  |  |  |
| COc1ccc([C@@H](O)COc2ccc([C@H]3O[C@H](c4ccc(OC[C@H](O)c5ccc(OC)c(OC)c5)c(OC)c4)[C@H](C)[C@H]3C)cc2OC)cc1OC | 94 | > 80 | 380 |  |  |  |  |
| COc1ccc(C(=O)COc2cc(C(=O)[C@@H](C)Oc3ccc([C@H]4O[C@H](c5ccc(O[C@H](C)C(=O)c6ccc(OC)c(OCC(=O)c7ccc(OC)c(OC)c7)c6)c(OC)c5)[C@H](C)[C@H]4C)cc3OC)ccc2OC)cc1OC | 36 | > 80 |  |  |  |  |  |
| COc1ccc(C(=O)[C@@H](C)Oc2ccc([C@H]3O[C@H](c4ccc(O[C@H](C)C(=O)c5ccc(OC)c(OC)c5)c(OC)c4)[C@H](C)[C@H]3C)cc2OC)cc1OC | 114 | > 80 | 910 |  |  |  |  |
| COc1ccc([C@@H](O)[C@@H](C)Oc2ccc([C@H]3O[C@H](c4ccc(OC)c(OC)c4)[C@H](C)[C@H]3C)cc2OC)cc1OC | 113 | > 80 | 320 | Active | Active | inactive | Active |
| COc1ccc(C(=O)[C@@H](C)Oc2ccc([C@H]3O[C@H](c4ccc(O[C@H](C)C(=O)c5ccc(OC)c(O)c5)c(OC)c4)[C@H](C)[C@H]3C)cc2OC)cc1O | 78 | > 80 | 2110 |  |  |  |  |
| COc1cc([C@H]2O[C@H](c3ccc(O[C@H](C)C(=O)c4ccccc4)c(OC)c3)[C@H](C)[C@H]2C)ccc1O[C@H](C)C(=O)c1ccccc1 | 101 | > 80 | 690 | Active | Active | inactive | Active |
| COc1ccc([C@@H](OC)[C@@H](C)Oc2ccc([C@H]3O[C@H](c4ccc(O[C@H](C)[C@H](OC)c5ccc(OC)c(OC)c5)c(OC)c4)[C@H](C)[C@H]3C)cc2OC)cc1OC | 102 | > 80 | 430 |  |  |  |  |
| COc1ccc(CCOc2ccc([C@H]3O[C@H](c4ccc(OCCc5ccc(OC)c(OC)c5)c(OC)c4)[C@H](C)[C@H]3C)cc2OC)cc1OC | 64 | > 80 | 1440 |  |  |  |  |
| COc1ccc(C(=O)COc2ccc([C@H]3O[C@H](c4ccc(OCC(=O)c5ccc(OC)c(OC)c5)c(OC)c4)[C@H](C)[C@H]3C)cc2OC)cc1OC | 93 | > 80 | 350 | Active | Active | inactive | Active |
| COc1cc([C@H]2O[C@H](c3ccc(O[C@H](C)[C@H](O)c4ccccc4)c(OC)c3)[C@H](C)[C@H]2C)ccc1O[C@H](C)[C@H](O)c1ccccc1 | 79 | > 80 | 590 |  |  |  |  |
